ChEMBL document CHEMBL5344432, “Identification of a Dual Autophagy and REV-ERB Inhibitor with in Vivo Anticancer Efficacy” (J Med Chem, 2024)
Active and inactive are the calls of the source. The rule behind the calls is not given here.

Tests used:
BT-474 [1] = test: Cytotoxicity against human BT-474 cells; assay type: functional
How it was run: (§1)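 BT-474 breast cancer cells and nontumorigenic HMECs treated 48 h with concentrations up to 30 μM. CC50 derived from concentration–response viability plots. Values >30 μM assigned when viability fell by less than 50% of vehicle at 30 μM. Mean ± SEM, n ≥ 3.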

[2] = Cytotoxicity against HMECs; assay type: toxicity, cell-based, HMEC; conditions: human, HMEC cells; how it was run: as §1
[3] = Aqueous kinetic solubility of the compound in PBS at pH 7.4 at 250 uM incubated for 24 hrs by UPLC/MS analysis; assay type: physicochemical; conditions: read-out: Kinetic_solubility
How it was run: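 Kinetic solubility measured in phosphate-buffered saline, pH 7.4. Mean of at least two independent experiments, each run in two technical replicates.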

[4] = Metabolic stability in mouse liver microsomes assessed as parent compound remaining preincubated for 15 mins followed by NADPH addition and measured after 1 hr by LC-MS/MS analysis; assay type: ADME, Microsome; conditions: time 75 min, read-out: Stability
How it was run: (§2)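 Microsomal stability assessed in mouse, human, rat or dog liver microsomes with NADPH cofactor. Half-life and percent parent remaining at 60 and 120 min reported. Mean of at least two independent experiments, each in two technical replicates.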

[5] = Metabolic stability in mouse liver microsomes assessed as parent compound remaining preincubated for 15 mins followed by NADPH addition and measured after 2 hrs by LC-MS/MS analysis; assay type: ADME, Microsome; conditions: time 135 min, read-out: Stability; how it was run: as §2
[6] = Metabolic stability in human liver microsomes assessed as half life preincubated for 15 mins followed by NADPH addition and measured after 1 to 2 hrs by LC-MS/MS analysis; assay type: ADME, Microsome; conditions: liver microsomes, time 75-135 min; how it was run: as §2
[7] = Metabolic stability in human liver microsomes assessed as parent compound remaining preincubated for 15 mins followed by NADPH addition and measured after 1 hr by LC-MS/MS analysis; assay type: ADME, Microsome; conditions: time 75 min, read-out: Stability; how it was run: as §2
[8] = Metabolic stability in human liver microsomes assessed as parent compound remaining preincubated for 15 mins followed by NADPH addition and measured after 2 hrs by LC-MS/MS analysis; assay type: ADME, Microsome; conditions: time 135 min, read-out: Stability; how it was run: as §2
[9] = Metabolic stability in rat liver microsomes assessed as parent compound remaining preincubated for 15 mins followed by NADPH addition and measured after 1 to 2 hrs by LC-MS/MS analysis; assay type: ADME, Microsome; conditions: time 75-135 min; how it was run: as §2
BT-474 [10] = test: Induction of apoptosis in human BT-474 cells assessed as increase in caspase activity after 24 hrs; assay type: functional, cell-based; conditions: dose 2.5-10 µM
How it was run: (§3)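 BT-474 cells treated at a range of concentrations. Apoptosis read out as caspase activity and as cleaved PARP protein by immunoblot.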

BT-474 [11] = test: Induction of apoptosis in human BT-474 cells assessed as increase in cleaved PARP level after 24 hrs; assay type: functional, cell-based; conditions: dose 2.5-10 µM; how it was run: as §3
MDA-MB-231 = test: Cytotoxicity against human MDA-MB-231 cells; assay type: functional
How it was run: (§4)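 Human cancer lines (A375, MDA-MB-231, OMM-1, UPMM-2, CAPAN-2, HepG2, HT-29, HCT116) treated up to 30 μM. CC50 derived from concentration–response viability plots. Mean ± SEM, n ≥ 6. Two-tailed unpaired t test used between compounds.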

A-375 [12] = test: Cytotoxicity against human A-375 cells; assay type: functional; how it was run: as §4
[13] = Cytotoxicity against human OMM-1 cells; assay type: functional; how it was run: as §4
[14] = Cytotoxicity against human UPMM-2 cells; assay type: functional; how it was run: as §4
HepG2 = test: Cytotoxicity against human HepG2 cells; assay type: functional; how it was run: as §4
HCT-116 = test: Cytotoxicity against human HCT-116 cells; assay type: functional; how it was run: as §4
[15] = Volume of distribution in CD1 mouse at 10 mg/kg, ip measured upto 24 hrs; assay type: ADME, organism-based; conditions: in vivo
How it was run: (§5)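 Female CD1 mice given a single 10 mg/kg ip dose. Plasma concentration–time profile analyzed by noncompartmental analysis for half-life and volume of distribution. A two-compartment model was also fitted.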

[16] = Cmax in CD1 mouse at 10 mg/kg, ip measured upto 24 hrs; assay type: ADME, organism-based; parameters: dose 10 mg/kg, time < 24 hrs, route ip; conditions: in vivo; how it was run: as §5
[17] = Tolerability in CD1 mouse assessed as reduction in body weight at 69 micromol/kg, ip administered every daily for 8 days; assay type: toxicity, organism-based; conditions: in vivo, 192 h, dose 69 µmol/kg, time 8 day
How it was run: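 Body weight tracked in female CD1 mice under three regimens: 138 μmol/kg (62 mg/kg) ip daily, assessed after 2 days; 138 μmol/kg every other day over 8 days; 69 μmol/kg (31 mg/kg) daily over 8 days.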

[18] = Tolerability in CD1 mouse assessed as change in body weight at 69 micromol/kg, ip administered as 3 days on and 2 days off schedule and measured after 15 days; assay type: toxicity, organism-based; conditions: in vivo, 360 h, dose 69 µmol/kg, time 15 day
How it was run: (§6)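 Female CD1 mice given 69 μmol/kg (31 mg/kg) ip, 3 days daily then 2 days off, or saline. Body weight, food intake and water intake monitored daily for 15 days. Weight expressed relative to the day before treatment (100%). Mean ± SEM, n = 3.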

[19] = Tolerability in CD1 mouse assessed as change in water intake at 69 micromol/kg, ip administered as 3 days on and 2 days off schedule and measured after 15 days; assay type: toxicity, organism-based; conditions: in vivo, dose 69 µmol/kg; how it was run: as §6
A-375 [20] = test: Antitumor activity against human A-375 cells xenografted in NMRI-Foxn1nu mouse assessed as effect on autophagy by measuring increase in GFP-LC3-II expression at 30 mg/kg, ip administered for 2 days by immunoblotting analysis; assay type: functional, organism-based; conditions: time 2.0 day
How it was run: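 Female NMRI-Foxn1nu mice bearing flank subcutaneous xenografts of GFP-LC3 reporter A375 cells, matched for tumor size, given 30 mg/kg ip or saline for 2 days. Euthanized 48 h after first injection. Tumor lysates immunoblotted with anti-LC3B for GFP-LC3-I and GFP-LC3-II. n = 3; unpaired two-tailed t test versus saline.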

A-375 [21] = test: Antitumor activity against human A-375 cells xenografted in NMRI-Foxn1nu mouse assessed as reduction in tumor weight at 30 mg/kg, ip administered as 3 days on and 2 days off schedule and measured after 15 days; assay type: functional; parameters: scale not given: the % may be the effect or the level left; conditions: time 15 day
How it was run: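 Female NMRI-Foxn1nu mice with subcutaneous A375 flank tumors, grouped by matched tumor volume. Dosing: 30 mg/kg ip or saline, 3 days daily then 2 days off. Tumors measured by digital caliper until day 15. Excised tumors then sized as (W × D × L)/2 and weighed. n = 8; Mann–Whitney two-tailed test for the excised endpoints.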

HEK293 = test: Inhibition of REV-ERBbeta (unknown origin) transcription expressed in HEK293 cells harboring mutated RevRE incubated for 24 hrs by gaussia luciferase based assay; assay type: cell-based; conditions: Homo sapiens
How it was run: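 HEK-293 cells cotransfected with REV-ERBβ and a luciferase reporter bearing a mutated RevRE that REV-ERB cannot bind. Luciferase activity expressed as fold over DMSO vehicle. Mean ± SEM, n = 6.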

A375 (human) [22] = test: Inhibition of autophagy in human A375 cells expressing EGFP-LC3B assessed as increase in LC3-II protein level at 2.5 uM after 24 hrs by immunoblotting analysis
A375 (human) [23] = test: Inhibition of autophagy in human A375 cells expressing EGFP-LC3B assessed as increase in SQSTM1 protein level at 2.5 uM after 24 hrs by immunoblotting analysis
[24] = Metabolic stability in mouse liver microsomes assessed as half-life preincubated for 15 mins followed by UDPGA addition and measured after 2 hrs by LC-MS/MS analysis

Fc1ccc(C2(NCc3ccc(F)c(CC4CCNCC4)c3)CCCC2)cc1
CC50 (BT-474 [1]): 2310 nM | CC50 [2]: > 30000 nM | solubility kinetic at 24 h, 250 µM [3]: > 250 µM | remaining at 1 h [4]: 84% | remaining at 2 h [5]: 72% | half-life [6]: > 2 h | remaining at 1 h [7]: 81% | remaining at 2 h [8]: 68% | Stability [9]: 98% | Activity (BT-474 [10]): Dose-Dependent Effect | Activity (BT-474 [11]): Dose-Dependent Effect | CC50 (MDA-MB-231): 2970 nM | CC50 (A-375 [12]): 2560 nM | CC50 [13]: 1140 nM | CC50 [14]: 1090 nM | CC50 (HepG2): 1490 nM | CC50 (HCT-116): 4560 nM | Vd [15]: 106.07 L/kg | Cmax [16]: 280.23 ng/mL | Activity [17]: Toxic | Activity [18]: Non-Toxic | Activity [19]: Non-Toxic | Activity (A-375 [20]): Active | Activity (A-375 [21]): 56% | inhibition (HEK293): inactive | inhibition (A375 (human) [22]): Active | inhibition (A375 (human) [23]): Active | t1/2 at 2 h [24]: > 2 h
